Hits are enriched below; roughly 5.5% of the tested compounds scored in any of these assays.
Cl transport mod: modulates chloride dependent transport by human KCC2. B-score of Tl+ flux slope (higher = more flux/activation; lower = inhibition) at 10 µM. AID 1456. KCC2 cells, thallium flux FluoZin-2 fluorescence. 2.2% of 190,000 active;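 active means thallium flux slope and its plate-corrected score both differing from the plate sample mean at a set confidence after two filtering rounds, in either direction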;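 further: slope of fluorescence scaled to starting intensity during 10 to 20 s after thallium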
RAM inhibit: inhibitors of the yeast RAM network | AID 868 | 1.8% of 190,000 active | inhibition, % at 50 µM | S. cerevisiae dse1pr::URA3 reporter, 5-FOA growth OD615, 2 d; analog-sensitive cbk1-as2 kinase mutant strain;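 active means inhibition above a set limit, 3 SD over mean compound inhibition, cut at about 8.4% in these data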;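 further: 0% = DMSO-only wells with no growth and 100% = 10 µM 1-NA-PP1 full growth; inhibition rescues growth on 5-FOA so higher OD means more RAM inhibition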
WT yeast gro inh: growth inhibition of WT yeast, mitochondrial fusion screen. AID 1362. inhibition, % at 10 µM. mitochondrial fusion phenotypic screen, WT strain. 2.1% of 190,000 active; in the data active means inhibition above about 58%; tested in S. cerevisiae
Yeast life ext: extends the lifespan of yeast; S. cerevisiae growth with nicotinamide, OD615; deaD strain in restrictive glucose medium; inhibition of the nicotinamide effect, % at 10 µM; 0.68% of 130,000 active;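 active means inhibition above a set limit, placed 3 SD over the median of all compounds, cut at about 26% in these data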;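 further: 0% = nicotinamide-treated wells and 100% = cells grown without nicotinamide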
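Test system – modified budding yeast, DeaD strain · Compound – single dose 10 µM compound, 0.25% DMSO · Times – culture preincubation 4 h, compound exposure 48 h, both 30 °C · Detection – optical density (absorbance) at 615 nm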
Yeast growth inh: yeast BB579 growth reduction in restrictive medium; S. cerevisiae BB579 growth, OD615, 48 h; inhibition, % at 10 µM; 0.51% of 140,000 active; AID 804;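 active means inhibition above a set limit, 3 SD over the mean compound inhibition, cut at about 44% in these data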
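test system = yeast BB579 (DeaD) | buffer or medium = restrictive CSMM-D medium | doses = single compound dose of 10 µM, 0.25% DMSO final | times = 4 h preincubation and 48 h exposure at 30 °C | technique = culture absorbance at 615 nm | benchmarks = amphotericin B 10 µg/mL, positive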
Starred values were filed as active, the others as inactive; x = not tested or not shown.

SMILES	Cl transport mod	RAM inhibit	WT yeast gro inh	Yeast life ext	Yeast growth inh
O=C(Nc1ccc2nc3n(c(=O)c2c1)CCCC3)c1cccc([N+](=O)[O-])c1	-0.364	8.8*	11.4	3.2	-22.3
O=C(c1ccccc1)C1C(=O)c2ccccc2C1=O	x	-1.4	-20.2	26.7*	-9.1
CCOC(=O)/C(=N\Nc1ccc(Cl)cc1)Sc1nnc(-c2ccc(OC)cc2)n1C	0.126	0.0	21.9	-3.9	-31.6
COCCCN(C(=S)Nc1cc(C)cc(C)c1)C(C)c1ccncc1 (configuration not stated)	1.13	1.2	4.3	2.0	-14.4
CSCCC(NC(=O)OC(C)(C)C)C(=O)Oc1ccc2c(=O)c(-c3ccc4c(c3)OCCO4)coc2c1 (configuration not stated)	x	8.7*	-30.1	-13.8	-12.2
O=c1[nH]c2cc(S(=O)(=O)CCO)ccc2o1	-0.228	x	x	x	x
Cc1nnc(SC(C)C(=O)NC2CCCc3ccccc32)n1-c1ccccc1 (configuration not stated)	0.0909	0.6	-6.0	-3.5	-18.6
C=CCOC(=O)C1=C[C@@H](c2coc3ccccc3c2=O)C[C@@H](OCc2ccc(CO)cc2)O1	-0.136	3.4	68.1*	x	x
CC(C)(C)n1nnnc1C(c1cccnc1)N(Cc1ccccc1)Cc1cccs1 (configuration not stated)	-1.29	1.0	81.4*	-2.9	-89.2
CCOC(=O)C1CCN(c2ncnc3c2nnn3Cc2ccccc2Cl)CC1	-0.801	8.4*	42.3	x	x
COc1ccc(CC2S/C(=N/N=C/c3ccc(O)cc3)NC2=O)cc1 (configuration not stated)	-0.0576	5.1	-7.3	x	x
CC1=NN(c2ccccc2)C(=O)/C1=C\c1cn(C)c2ccccc12	-0.701	5.6	0.7	x	x
CC(C)(C)n1nnnc1C(c1ccc(F)cc1)N(Cc1ccc(F)cc1)Cc1ccco1 (configuration not stated)	0.103	7.1	58.6*	9.4	-30.7
c1ccc2nc3c(nc2c1)[nH]c1ccccc13	1.36	4.3	7.4	x	76.9*
Cc1cccc(-c2ncc(CN3CCN(CCC(C)C)C(CCO)C3)cn2)c1 (configuration not stated)	0.379	-0.9	13.5	x	x
CC(C)(C)C(=O)Cn1c(=N)n(Cc2ccccc2Cl)c2ccccc21	x	1.7	14.2	3.7	-76.4
O=C(NCCCO)C(=O)NCCc1ccc(Cl)cc1	0.122	0.1	-2.4	0.4	-11.7
O=C(O)CNC(=O)C12CC3CC(CC(Cl)(C3)C1)C2	-0.359	0.9	-1.6	x	x
CN(C)C(=O)OCC1COc2ccccc2O1 (configuration not stated)	-0.699	x	x	x	x
Oc1cccc2c(NC(=S)Nc3ccc(SC(F)F)cc3)cccc12	0.426	2.6	65.0*	-7.8	-1.9
CC(C)NS(=O)(=O)c1ccc(NC(=O)C2CC3C=CC2C3)cc1 (configuration not stated)	x	1.9	75.1*	-7.5	-28.8
Cc1ccc(NC(=O)C2SC(=Nc3ccccc3)C(C(=O)Nc3ccc(Cl)cc3)=C2N)cc1 (configuration not stated)	0.74	6.7	66.0*	x	x
COc1ccc(-c2nc(C#N)c(NCc3ccc(F)cc3)o2)cc1OC	x	8.9*	-4.2	-13.2	-6.8
COc1ccc(-c2cc(C(F)(F)F)nc(SCCC(=O)NCc3ccccc3)n2)cc1	0.178	9.6*	0.9	1.0	-28.3
CCOC(=O)c1cc2c(ccn2C)n1CC(=O)N1CCCC(C)C1 (configuration not stated)	-1.04	0.1	8.4	-11.2	-10.6
SMILES	Cl transport mod	RAM inhibit	WT yeast gro inh	Yeast life ext	Yeast growth inh
CC(C)Nc1nc(Oc2ccc(Cl)cc2Cl)cc(C(F)(F)F)n1	x	0.8	38.0	-14.5	-35.8
CC1CCCN(C(=S)Nc2ccc(Nc3ccccc3)cc2)C1 (configuration not stated)	-2.34	9.3*	34.9	x	x
Cn1c2ccccc2c(=O)c2c(=O)n(-c3ccc(F)cc3)c(-c3cccs3)nc21	-0.0556	x	x	x	x
COc1ccc([C@H]2[C@H](C(=O)OC(C)(C)C)N3N=Cc4ccccc4C3C23C(=O)c2ccccc2C3=O)c(OC)c1 (some centres not stated)	-3.6	9.3*	-0.2	6.5	-12.0
S=c1[nH]nc(-c2ccco2)n1/N=C/C=C/c1ccco1	-0.113	2.5	-15.3	-4.8	-21.3
CN(Cc1ccccc1NS(=O)(=O)c1ccc2ccccc2c1)C1CCCCC1	-1.03	0.8	24.9	x	x
